In ChEMBL document CHEMBL4837204, “Synthesis, biological, and photophysical studies of molecular rotor-based fluorescent inhibitors of the trypanosome alternative oxidase” (Eur J Med Chem, 2021):

Experiments:
[1] = Resistance factor, ratio of EC50 for Antitrypanosomal activity against bloodstream form of Trypanosoma brucei brucei AQP1-3 KO trypomastigotes to EC50 for antitrypanosomal activity against bloodstream form of wild type Trypanosoma brucei brucei S427 trypomastigotes; format: functional
In short: (§1)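 The assay used bloodstream forms in HMI-9 at 37 °C, 5% CO2, 2 × 10⁵ cells/mL, read at ex 544/em 590 nm. EC50 came from a variable-slope sigmoidal fit, at least 3 experiments.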

[2] = test system: Trypanosoma brucei brucei; assay: Antitrypanosomal activity against bloodstream form of wild type Trypanosoma brucei brucei S427 trypomastigotes incubated for 48 hrs by resazurin dye based fluorescence assay; format: functional, organism-based; details: S427, 48 h
In short: (§2)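 Bloodstream T. b. brucei in complete HMI-9 at 37 °C, 5% CO2, 2 × 10⁵ cells/mL, exposed to doubling dilutions of compound for 48 h. Resazurin was then added and cells were incubated a further 24 h. Fluorescence was read at ex 544/em 590 nm with a drug-free control and pentamidine as positive control. EC50 came from a variable-slope sigmoidal fit, at least 3 independent experiments.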

[3] = Cytotoxicity against HEK293T cells assessed as reduction in cell viability […] by resazurin dye based fluorescence assay; set-up: species or system HEK-293T; details: human
[4] = Selectivity index, ratio of CC50 cytotoxicity against HEK293T cells to EC50 for antitrypanosomal activity against bloodstream form of wild type Trypanosoma brucei brucei S427 trypomastigotes; format: toxicity, cell-based; details: human; read-out: Ratio CC50/EC50
In short: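 SI = CC50 on HEK 293T divided by EC50 on WT s427. For HEK 293T, cells adhered 24 h, were exposed 30 h, then given resazurin for 24 h (ex 530/em 590). For trypanosomes, cells were exposed 48 h, then given resazurin for 24 h (ex 544/em 590). Both values came from dose-response fits.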

[5] = molecular target: Alternative oxidase, mitochondrial (Trypanosoma brucei brucei, UniProt Q26710); assay: Inhibition of recombinant Trypanosoma brucei brucei alternative oxidase using ubiquinol as substrate preincubated for 2 mins followed by substrate addition by UV-Vis spectrophotometry
Alternative oxidase, mitochondrial, sequence (Q26710 whole entry): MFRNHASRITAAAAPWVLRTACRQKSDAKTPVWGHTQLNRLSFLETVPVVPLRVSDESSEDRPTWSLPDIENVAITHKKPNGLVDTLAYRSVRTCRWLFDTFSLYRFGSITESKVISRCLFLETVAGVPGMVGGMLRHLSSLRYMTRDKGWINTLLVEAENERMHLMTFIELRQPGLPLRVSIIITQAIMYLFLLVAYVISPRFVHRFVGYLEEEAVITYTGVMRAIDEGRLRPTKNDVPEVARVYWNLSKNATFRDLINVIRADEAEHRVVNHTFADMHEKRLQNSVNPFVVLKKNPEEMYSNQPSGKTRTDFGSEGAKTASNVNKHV
In short: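 Recombinant ΔMTS-TAO was preincubated for 2 min with varying inhibitor amounts at 25 °C in 50 mM Tris-HCl pH 7.4 with 0.05% octaethylene glycol monododecyl ether. The reaction was started with ubiquinol, and its oxidation was followed at 278 nm for 2 min. DMSO served as negative control and ascofuranone/SHAM as positive controls. IC50 came from residual activity versus inhibitor concentration.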

[6] = test system: Trypanosoma brucei brucei; assay: Antitrypanosomal activity against bloodstream form of Trypanosoma brucei brucei AQP1-3 KO trypomastigotes incubated for 48 hrs by resazurin dye based fluorescence assay; format: functional, organism-based; in short: as §2
[7] = test system: Trypanosoma brucei brucei; assay: Antitrypanosomal activity against drug resistant Trypanosoma brucei B48 incubated for 48 hrs by resazurin dye based fluorescence assay; format: functional, organism-based; details: B48, 48 h; in short: as §2
[8] = Resistance factor, ratio of EC50 for antitrypanosomal activity against drug resistant Trypanosoma brucei B48 to EC50 for antitrypanosomal activity against bloodstream form of wild type Trypanosoma brucei brucei S427 trypomastigotes; format: functional; in short: as §1
[9] = Drug localization in mitochondria of mouse MC3T3-E1 cells at 0.6 uM incubated for 30 mins by MTDR staining based single-photon excitation fluorescence analysis; format: ADME; details: mc3t3-e1, 0.5 h
In short: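 MC3T3-E1 preosteoblasts were grown in αMEM with 10% FBS, glutamine and pen/strep, then seeded at 25,000 cells/well on glass-bottom slides. Cells were preincubated with compound for 30 min at 37 °C, then given MitoTracker Deep Red (16 nM final) for 30 min. Confocal imaging used alternating excitation: 561 nm with detection at 580–630 nm, and 640 nm with detection at 650–720 nm.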

[10] = Drug uptake in bloodstream form of wild type Trypanosoma brucei brucei S427 trypomastigotes assessed as increase in fluorescent signal at 0.2 uM measured by fluorimeter; format: ADME
In short: (§3)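 Mid-log bloodstream 427WT or aqp1-3 null cells were washed and resuspended at 10⁸ cells/mL in assay buffer. Fluorescence was read continuously at 37 °C, 5% CO2 (ex 544/em 620). After a background period, compound was added at the stated final concentration. Each trace averages 3 replicate wells on one plate.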

[11] = Drug uptake in bloodstream form of Trypanosoma brucei brucei AQP1-3 KO trypomastigotes at 0.2 to 2 uM measured after 1 hr by fluorimeter; format: ADME; details: dose 0.2-2 µM; in short: as §3
[12] = Drug localization in rat liver mitochondria; format: ADME
In short: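 Rat liver was homogenised in 20 mM HEPES/250 mM sucrose, pH 7.4. After 800×g spins, mitochondria were enriched at 9000×g. Probe at 3 × 10⁻⁷ M was incubated with the mitochondrial suspension for 20 min at room temperature, then spun at 10,000×g for 10 min. Supernatant emission (ex 470 and 540 nm) was compared with probe in buffer alone to estimate the fraction partitioned into mitochondria.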

[13] = Drug localization in mitochondria of mouse MC3T3-E1 cells incubated for 30 mins by […] based two-photon excitation microscopy analysis; format: ADME; details: mc3t3-e1, 0.5 h
[14] = Drug localization in mitochondria of Trypanosoma brucei brucei at 40 uM incubated for 60 mins by MTG dye based confocal microscopy analysis; format: ADME; details: 1 h
In short: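 Bloodstream T. b. brucei at 2 × 10⁶ cells/mL were given compound in complete HMI-9 for 1 h at 37 °C, 5% CO2. MitoTracker Green (100 nM final) was added for 10 min. Cells were then pelleted, PBS-washed and stained with Hoechst 33342 for 10 min in the dark. They were immobilised in PBS-primed CyGEL and imaged for overlap with MTG.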

Structure (SMILES): Cc1cc[n+](CCCCCCCCCCCCCCOC(=O)c2c(O)cc(O)c(Cl)c2C)cc1
- Ratio EC50 [1]: 0.8
- EC50 [2]: 240 nM
- CC50 [3]: 43700 nM
- selectivity ratio [4]: 182
- IC50 [5]: 720 nM
- EC50 [6]: 190 nM
- EC50 [7]: 220 nM
- Ratio EC50 [8]: 1.53

Structure (SMILES): COC(=O)c1c(C)cc(OCCCCCCCCCCCCCC[n+]2ccc(/C=C/c3cc4c5c(c3O)CCCN5CCC4)cc2)cc1O
- Ratio EC50 [1]: 0.81
- EC50 [2]: 540 nM
- CC50 [3]: 23600 nM
- selectivity ratio [4]: 43.6
- IC50 [5]: 42 nM
- EC50 [6]: 440 nM
- EC50 [7]: 590 nM
- Ratio EC50 [8]: 1.1

Structure (SMILES): N=C(N)c1ccc(OCCCCCOc2ccc(C(=N)N)cc2)cc1 [PENTAMIDINE]
- Ratio EC50 [1]: 6.9
- EC50 [2]: 4.9 nM
- EC50 [6]: 34 nM
- EC50 [7]: 500 nM
- Ratio EC50 [8]: 102

Structure (SMILES): Cc1cc(O)cc(OCCCCCCCCCCCCCC[n+]2ccc(/C=C/c3cc4c5c(c3O)CCCN5CCC4)cc2)c1.[Br-]
- Ratio EC50 [1]: 0.85
- EC50 [2]: 500 nM
- CC50 [3]: 22200 nM
- selectivity ratio [4]: 44.1
- IC50 [5]: 145 nM
- EC50 [6]: 430 nM
- EC50 [7]: 630 nM
- Drug uptake [9]: Active
- Ratio EC50 [8]: 1.25

Structure (SMILES): Oc1c(/C=C/c2cc[n+](CCCCCCCCCCCCCCBr)cc2)cc2c3c1CCCN3CCC2.[Br-]
- Ratio EC50 [1]: 0.79
- EC50 [2]: 430 nM
- CC50 [3]: 26700 nM
- selectivity ratio [4]: 62.6
- IC50 [5]: > 5000 nM
- EC50 [6]: 340 nM
- EC50 [7]: 490 nM
- Drug uptake [10]: Not Active
- Ratio EC50 [8]: 1.16
- Drug uptake [11]: Not Active

Structure (SMILES): Cc1c(Cl)c(O)cc(O)c1C(=O)OCCCCCCCCCCCCCCBr
- Ratio EC50 [1]: 1.91
- EC50 [2]: 6840 nM
- CC50 [3]: 55900 nM
- selectivity ratio [4]: 8.2
- IC50 [5]: 750 nM
- EC50 [6]: 13100 nM
- EC50 [7]: 10100 nM
- Ratio EC50 [8]: 1.48

Structure (SMILES): Cc1cc[n+](CCCCCCCCCCCCCCOc2cc(C)c(C(=O)O)c(O)c2)cc1
- Ratio EC50 [1]: 0.84
- CC50 [3]: > 20000 nM
- selectivity ratio [4]: > 10
- IC50 [5]: 1800 nM
- EC50 [6]: 16600 nM

Structure (SMILES): Cc1cc(O)cc(O)c1C(=O)OCCCCCCCCCCCCCC[n+]1ccc(/C=C/c2cc3c4c(c2O)CCCN4CCC3)cc1.[Br-]
- Ratio EC50 [1]: 1.03
- Drug uptake [12]: 66%
- EC50 [2]: 1010 nM
- Drug uptake [13]: Active
- CC50 [3]: > 100000 nM
- selectivity ratio [4]: > 100
- Drug uptake [14]: Active
- IC50 [5]: 360 nM
- EC50 [6]: 1050 nM
- EC50 [7]: 1190 nM
- Drug uptake [9]: Active
- Ratio EC50 [8]: 1.17

Structure (SMILES): Cc1cc[n+](CCCCCCCCCCCCCCOC(=O)c2c(C)cc(O)cc2O)cc1
- EC50 [2]: 55 nM
- CC50 [3]: 760 nM
- selectivity ratio [4]: 13.8
- IC50 [5]: > 5000 nM
- EC50 [7]: 60 nM
- Ratio EC50 [8]: 1.04

Structure (SMILES): Cc1cc[n+](CCCCCCCCCCCCCCOC(=O)c2c(C)c(Cl)c(O)c(Cl)c2O)cc1
- EC50 [2]: 2550 nM
- CC50 [3]: 4400 nM
- selectivity ratio [4]: 1.7
- IC50 [5]: 910 nM
- EC50 [7]: 2640 nM
- Ratio EC50 [8]: 1.03
